DAT uptake mod: modulates human dopamine transporter uptake under cocaine; LLC-PK1 hDAT cells, [14C]-dopamine uptake with cocaine IC80; actives deviate in either direction; B-score at 10 µM; hit rate 1.3% among 110,000; AID 449768;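 active = Z score or B-score, a plate-position-corrected score, falls beyond the plate's 99.7% confidence bounds, in either direction; inactive = both scores lie inside the 99.7% bounds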;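 note: scored against the spread of the other compound wells on the same plate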
Target sequence (Q01959 whole entry, looked up): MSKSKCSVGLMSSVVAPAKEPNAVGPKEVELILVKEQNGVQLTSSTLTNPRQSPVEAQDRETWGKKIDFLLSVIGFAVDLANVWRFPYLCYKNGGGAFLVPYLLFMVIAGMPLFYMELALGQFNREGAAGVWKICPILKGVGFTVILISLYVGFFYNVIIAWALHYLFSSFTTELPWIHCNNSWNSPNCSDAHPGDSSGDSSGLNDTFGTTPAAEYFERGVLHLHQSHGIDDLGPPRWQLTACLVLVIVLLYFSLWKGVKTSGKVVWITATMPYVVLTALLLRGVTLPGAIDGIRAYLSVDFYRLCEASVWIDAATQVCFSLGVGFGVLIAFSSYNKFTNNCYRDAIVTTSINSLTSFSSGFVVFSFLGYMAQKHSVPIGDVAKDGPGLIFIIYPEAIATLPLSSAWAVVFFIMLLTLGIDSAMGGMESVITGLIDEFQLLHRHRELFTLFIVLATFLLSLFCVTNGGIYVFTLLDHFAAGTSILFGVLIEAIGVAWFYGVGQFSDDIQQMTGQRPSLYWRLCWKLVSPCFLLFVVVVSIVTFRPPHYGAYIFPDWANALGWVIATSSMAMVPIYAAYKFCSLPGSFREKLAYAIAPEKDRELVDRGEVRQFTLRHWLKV
M1 ag: M1 muscarinic receptor agonism; CHO-M1 cells, Fluo-4 calcium fluorescence, agonist mode; active compounds read high; B-score at 10 µM; hit rate 3% among 64,000; AID 626;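 active = fluorescence rise, raw or as B-score row- and column-corrected plate score, outside the 99.7% band of its plate's samples, either direction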
Jurkat viability: reduces viability or proliferation of Jurkat cells | Jurkat E6.1 viability, ATP luminescence, 48 h | inhibition, % at 4 µM | hit rate 1.2% among 56,000 | AID 463;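 active = inhibition above the mean inhibition of all tested compounds plus 3 SD, cut at about 28% in these data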
HEK293 NFkB inh: lowers PMA/ionomycin-induced NF-kB signal in HEK293 cells | hit rate 0.21% among 62,000 | inhibition, % at 3 µM | HEK-293 NF-kB luciferase reporter, luminescence;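 active = inhibition above the mean of all tested compounds plus 3 SD, cut at about 40% in these data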;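 note: 0% = stimulated DMSO wells and 100% = 10 µM reference inhibitor 5653914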
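Material: HEK-293 cells with stable firefly luciferase reporter driven by four HIV NF-kB elements / Also added: PMA plus ionomycin mix as NF-kB-activating stimulus / Compound dosing: 3 µM once, 0.30% DMSO / Times: 1 h pretreatment, 16 h stimulation, 37 °C / Signal: luminescence / Evaluation: per-plate % inhibition versus controls / Benchmarks: DMSO and 10 µM reference inhibitor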
D1 mod: D1 dopamine receptor (human) allosteric modulation. HEK293 D1, CRE-luciferase, dopamine EC30 potentiation; actives deviate in either direction. B-score at 10 µM. hit rate 5.9% among 58,000;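 active = luminescence count or its row- and column-corrected plate score outside the 99.7% band of the plate's sample wells, on either side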
M1 antag: blocks the rat M1 muscarinic receptor response to acetylcholine; AID 628; hit rate 3.4% among 64,000; B-score at 10 µM; P08482; CHO-M1 cells, Fluo-4 calcium, ACh EC80 antagonist mode; active compounds read low;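 active = calcium fluorescence response, raw or row-and-column corrected B-score, differing from the plate sample mean either way at a set confidence level, mostly lower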
D1 mod confirm: confirmation of human D1 dopamine receptor allosteric modulators | shares compounds with D1 mod | HEK293 D1 CRE-luciferase, dopamine EC30 potentiation; active compounds read high | luminescence at 10 µM | hit rate 88% among 2,200 | AID 642;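 active = luminescence in either of two replicates above the same-plate mean plus 3 SD of the low-dose dopamine control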
D1 ag no DA: D1 (human) signaling in absence of dopamine. luminescence at 10 µM. hit rate 0.8% among 1,900. HEK293 D1 CRE-luciferase, luminescence, no dopamine; active compounds read high. shares compounds with D1 mod; in the data active = luminescence above about 3900
Isoprot counter: alters isoproterenol CRE-luciferase response in HEK293 cells | HEK293 D1 CRE-luciferase, isoproterenol EC30 counter-screen | calls only at 10 µM | hit rate 63% among 2,200 | AID 647 | shares compounds with D1 mod;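 active = luminescence in either replicate above plate mean of wells with a partly effective reference agonist dose plus 3 SD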;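 note: isoproterenol raises cAMP through native beta-adrenoceptor Gs so signal bypasses D1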
Active calls of the source: *; i = inactive; · = no result given; + = active, no number. Only some compounds are listed: those with a hit (about 7.6% of all), similar ones and a draw of the others.

SMILES	DAT uptake mod	M1 ag	Jurkat viability	HEK293 NFkB inh	D1 mod	M1 antag	D1 mod confirm	D1 ag no DA	Isoprot counter
N#Cc1nc(-c2ccco2)oc1NCc1ccco1	-1.3	0.031	-2	20	9.5*	-0.39	13820*	1564	+
CCCc1cc(Nc2cccc(OCC)c2)n2ncnc2n1	0.2	0.22	0	8	3.2*	1.3	11224*	1788	+
c1ccc(Nc2nc(N3CCCC3)nc(N3CCOCC3)n2)cc1	-0.0053	·	·	·	·	·	·	·	·
CCCCCn1c(NCc2ccco2)nc2ccccc21	0.89	-1.7	5	15	6.3*	-1.7	12176*	1460	i
Cc1cc(C(=O)CSc2nc3ccccc3o2)c(C)n1CC1CCCO1 (stereo not drawn)	-0.31	·	·	·	·	·	·	·	·
NC(=O)C1(NC(=O)[C@@H]2CC3(CC(c4cccc(NC(=O)[C@@H]5CCC(=O)N5)c4)=NO3)CN2C(=O)c2ccccc2)CC1 (stereo partly drawn)	-0.15	·	·	·	·	·	·	·	·
CCn1c2ccccc2c2cc(Nc3cc(C)nc4ncnn34)ccc21	0.52	2	99*	47*	7.5*	-0.13	11088*	1852	+
COc1ccc(CCN2CCCn3c2nc2c3c(=O)n(Cc3ccccc3F)c(=O)n2C)cc1OC	0.74	0.55	8	6	6.3*	0.37	17816*	1740	i
Cc1nn(CC(=O)O)c2ccccc12	0.17	-0.7	2	-3	-2.3	-0.43	·	·	·
COc1ccc2nc(SCC(=O)N3CCCCCC3)c(C#N)cc2c1	0.34	-0.7	-2	-6	3.5*	0.44	10688*	1852	i
O=C(O)CSc1nc2ccccc2c(=O)[nH]1	-0.051	·	·	·	·	·	·	·	·
CS(=O)(=O)NCC(c1cccnc1)N1CCN(c2ccc(F)cc2)CC1 (stereo not drawn)	0.24	0.008	-5	11	-0.48	0.62	·	·	·
Cc1ccc2c(c1)c(CC(=O)Nc1ccc(C)c(F)c1)c(C(=O)O)n2C	-1.2	·	·	·	·	·	·	·	·
CC(=O)OC1CC(C)N(C(=O)c2ccccc2)c2ccc(C)cc21 (stereo not drawn)	0.12	0.49	6	22	11*	0.97	11832*	1612	+
CCc1nnc(NC(=O)c2cccc(S(=O)(=O)N3CC(c4ccccc4)CC3=O)c2)s1 (stereo not drawn)	1.1	·	·	·	·	·	·	·	·
CCc1nc2ccccc2n1CC(C)C(=O)O (stereo not drawn)	-0.088	·	·	·	·	·	·	·	·
CCOC(=O)c1ccc(N2CN=C3SCC(=O)N3C2)cc1	0.74	0.043	2	16	3.1*	-0.048	5848*	1596	i
CCOc1ccccc1N1CCN(C(=O)C2c3ccccc3Oc3ccccc32)CC1	-0.6	·	·	·	·	·	·	·	·
COc1ccc(OC)c(S(=O)(=O)N2CCN(C)CC2)c1	0.32	-0.38	-1	20	0.057	·	·	·	·
CCc1sc(C(=O)NC)cc1Br	-0.8	-0.47	4	22	-0.64	-1	·	·	·
Cc1ccc(S(=O)(=O)c2cc3c(=O)n4cccc(C)c4nc3n(Cc3ccco3)c2=N)cc1C	·	0.76	2	22	1.6	0.62	·	·	·
O=C(NC(Cc1ccccc1)C(=O)OCC(=O)N1CCc2ccccc21)c1ccco1 (stereo not drawn)	-0.032	2.1	4	26	3.1*	-1.5	5596	1648	i
Brc1ccccc1C1=Nn2c(nnc2-c2ccccc2)SC1	0.18	0.018	14	10	12*	-0.75	13500*	1464	+
CCN(CC)C(=O)CN(C#N)c1nc(NC(C)C)nc(NC(C)C)n1	0.34	0.32	·	·	·	-0.005	·	·	·
CCOc1cc(-c2noc(CCC(=O)Nc3cccnc3)n2)ccc1OC	1.3	·	11	4	18*	·	17716*	1472	+
SMILES	DAT uptake mod	M1 ag	Jurkat viability	HEK293 NFkB inh	D1 mod	M1 antag	D1 mod confirm	D1 ag no DA	Isoprot counter
COc1ccc(CN=C2Nc3ccccc3CS2)cc1	-0.61	·	·	·	·	·	·	·	·
CCOc1ccccc1NS(=O)(=O)c1ccc(Br)s1	-0.15	0.14	0	10	0.78	-0.12	·	·	·
COC(=O)c1nc2n(n1)C(c1ccc(OC)c(OC)c1)C(C(=O)OC1CCCCC1)=C(C)N2 (stereo not drawn)	1.6	1.2	·	17	3.3*	-0.13	7744*	·	i
Cc1cc(F)ccc1S(=O)(=O)Nc1c(C)n(C)n(-c2ccccc2)c1=O	0.89	-0.42	-4	8	5*	-0.18	5280	1740	i
NC(=O)c1cc(-c2ccccc2)nc(N2CCOCC2)n1	-0.094	0.27	0	14	9.8*	-0.0026	14624*	1472	+
Cc1ccc(NC(=O)CSc2nnnn2-c2ccc3c(c2)OCO3)cc1C	1.2	·	·	·	·	·	·	·	·
CCOC(=O)C1CCCN(S(=O)(=O)c2cn(C)c(=O)n(C)c2=O)C1 (stereo not drawn)	0.38	0.011	-4	1	-0.71	0.34	·	·	·
CCc1nc(SCC(=O)N2CCN(c3ccccc3)CC2)c2c(=O)n(C)c(=O)n(C)c2n1	-0.67	0.82	-10	4	-0.085	-1.3	·	·	·
CCCSc1oc(-c2ccco2)nc1S(=O)(=O)c1ccccc1	0.64	0.018	-4	10	17*	-1.3	14944*	1692	+
CCOC(=O)c1cc(-c2ccc(N)cc2)sc1N	0.19	0.17	1	-32	10*	-0.33	21552*	1580	+
COc1cccc(Nc2nc(=O)[nH]nc2C)c1	0.12	-0.086	-4	11	-1.5	-0.32	·	·	·
Cc1cc(-c2cccs2)c2c(n1)sc1c(=O)[nH]c(=O)[nH]c12	0.52	-0.19	-4	-13	9.9*	-0.0018	13116*	1580	i
Cc1cc(Oc2ccccc2)nc(N)n1	1.3	-0.24	5	21	4*	-0.16	9044*	·	+
CC12C(=O)N(c3cccc(OC(=O)c4ccco4)c3)C(=O)C1C1c3ccccc3C2c2ccccc21 (stereo not drawn)	-0.63	·	·	·	·	·	·	·	·
C=C1CCN([C@@H](Cc2ccccc2)C(=O)O)S(=O)(=O)c2ccccc21	-0.57	·	·	·	·	·	·	·	·
Cc1ccnc(SCCn2c(N3CC(C)CC(C)C3)nc3c2c(=O)n(C)c(=O)n3C)n1 (stereo not drawn)	-0.48	0.22	-4	-6	3*	-0.16	5916*	1664	+
CCOC(=O)c1ccccc1NC(=O)COc1ccccc1	-1.2	-0.33	-6	14	13*	-0.28	16280*	1552	+
CCCc1nc2oc3c(NCc4ccccn4)ncnc3c2c2c1COC(C)(C)C2	·	·	-1	17	16*	·	19424*	·	+
O=c1oc2ccccc2c2c1ncn2C1CCCCC1	0.045	-0.42	8	17	7.4*	0	20596*	1756	+
N#CC1=C(N)NC(SCc2ccccc2)=C(C#N)C12CCCCC2	·	0.72	10	6	-0.76	-1.4	·	·	·
